We go through one compound from ChEMBL document CHEMBL4177770, “Discovery of MK-6169, a Potent Pan-Genotype Hepatitis C Virus NS5A Inhibitor with Optimized Activity against Common Resistance-Associated Substitutions” (J Med Chem, 2018).

Where only a bound is given, the exact number is not on record here.

Data set [1] is described as follows: Half life in Beagle dog at 1 mg/kg, iv by LC/MS method. The data set is classed as ADME, organism-based, Canis lupus familiaris. The following applies: in vivo. The procedure, abridged: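 Beagle dogs, two animals per group, dosed IV at 1 mg/kg in 60% PEG200. Plasma was prepared from collected blood by centrifugation, and compound was quantified by LC/MS.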

Data set [2] is described as follows: Clearance in Wistar Han rat at 2 mg/kg, iv by LC/MS method. The data set is classed as ADME, organism-based. The following applies: in vivo. An outline of the steps: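 Male Wistar Han rats, two per group, dosed IV at 2 mg/kg in 60% PEG200. Plasma was obtained by centrifuging the blood, and compound concentrations were measured by LC/MS.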
A short description of data set [3]: AUC in Wistar Han rat at 10 mg/kg, po by LC/MS method. The data set is classed as ADME, organism-based. As to conditions: in vivo. The procedure, abridged:
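Male Wistar Han rats, two per dosing group, dosed orally at 10 mg/kg in 10% TWEEN. Plasma was separated from collected blood by centrifugation and analysed by LC/MS.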

The nature of data set [4]: Cmax in Beagle dog at 5 mg/kg, po by LC/MS method. The data set is classed as ADME, organism-based, Canis lupus familiaris. Also noted: dose 5 mg/kg, route oral. The following applies: in vivo. An outline of the steps: (§1)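 Beagle dogs, two animals per dosing group. Oral dose was given in 10% TWEEN. Blood was collected and spun to plasma, and plasma compound levels were measured by LC/MS.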

Data set [5] in a line: Oral bioavailability in Beagle dog at 5 mg/kg by LC/MS method. The following applies: in vivo. The data set is classed as ADME, organism-based, Canis lupus familiaris. An outline of the steps:
as §1

The nature of data set [6]: MRT in Wistar Han rat at 100 mg/kg, po by LC/MS method. As to conditions: in vivo. The data set is classed as ADME, organism-based. The procedure, abridged:
(§2)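 Single rising oral dose study in fed male Wistar Han rats, dosed PO in 10% TWEEN at the indicated doses. Plasma was obtained by centrifuging the blood, and compound levels were determined by LC/MS.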

The nature of data set [7]: Cmax in Wistar Han rat at 300 mg/kg, po by LC/MS method. The following applies: in vivo. Also noted: dose 300 mg/kg, route oral. The data set is classed as ADME, organism-based. An outline of the steps: as §2
Data set [8] is described as follows: MRT in Wistar Han rat at 300 mg/kg, po by LC/MS method. The data set is classed as ADME, organism-based. As to conditions: in vivo. The procedure, abridged: as §2
In data set [9] the test system is Nonstructural protein 5A (Hepatitis C virus), Q5L478 [UNDEFINED MUTATION]. Description: Inhibition of NS5A L31M/Y93C double mutant in HCV genotype 1a infected in HuH7 replicon cells assessed as decrease in viral replication after 3 days by RT-PCR method. As to conditions: Hepatitis C virus subtype 1a. The data set is classed as cell-based.
Data set [10] concerns Hepatitis C virus subtype 1a. Description: Resistance ratio of EC90 for NS5A M28T mutant in HCV genotype 1a infected in HuH7 replicon cells to EC90 for NS5A in HCV genotype 1a infected in HuH7 replicon cells. The data set is classed as cell-based.
The test system of data set [11] is Hepatitis C virus subtype 1a. The data set is described as follows: Resistance ratio of EC90 for NS3 R155K mutant in HCV genotype 1a infected in HuH7 replicon cells to EC90 for NS5A in HCV genotype 1a infected in HuH7 replicon cells. The data set is classed as cell-based.
Data set [12] relates to Hepatitis C virus subtype 1a. Description: Resistance ratio of EC90 for NS5A R81W mutant in HCV genotype 1a infected in HuH7 replicon cells to EC90 for NS5A in HCV genotype 1a infected in HuH7 replicon cells. The data set is classed as cell-based.
In data set [13] the test system is Hepatitis C virus subtype 1a. Description: Resistance ratio of EC90 for NS5A R81S mutant in HCV genotype 1a infected in HuH7 replicon cells to EC90 for NS5A in HCV genotype 1a infected in HuH7 replicon cells. The data set is classed as cell-based.
The target in data set [14] is T1, Nonstructural protein 5A (Hepatitis C virus) (UniProt Q5L478).
T1 sequence (whole entry): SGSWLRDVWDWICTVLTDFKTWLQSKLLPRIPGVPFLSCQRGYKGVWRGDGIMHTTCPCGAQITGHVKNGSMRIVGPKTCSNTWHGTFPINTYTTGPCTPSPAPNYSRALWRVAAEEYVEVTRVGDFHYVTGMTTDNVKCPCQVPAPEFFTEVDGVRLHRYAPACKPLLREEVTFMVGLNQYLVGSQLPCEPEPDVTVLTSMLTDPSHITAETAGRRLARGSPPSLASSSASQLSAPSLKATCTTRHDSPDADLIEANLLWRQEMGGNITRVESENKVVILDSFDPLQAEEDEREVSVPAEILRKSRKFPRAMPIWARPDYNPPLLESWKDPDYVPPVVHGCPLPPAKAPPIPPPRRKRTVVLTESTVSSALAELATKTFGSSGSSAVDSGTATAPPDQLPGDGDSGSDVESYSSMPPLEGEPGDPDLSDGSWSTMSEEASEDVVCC
Description: Inhibition of NS5A A92K mutant in HCV genotype 1b infected in HuH7 replicon cells assessed as decrease in viral replication after 3 days by RT-PCR method. As to conditions: Hepatitis C virus subtype 1b. The data set is classed as cell-based.

Data set [15] concerns Nonstructural protein 5A (Hepatitis C virus), Q5L478 [UNDEFINED MUTATION]. Description: Inhibition of NS5A L31M/Y93H double mutant in HCV genotype 1b infected in HuH7 replicon cells assessed as decrease in viral replication after 3 days by RT-PCR method. The data set is classed as cell-based. The following applies: Hepatitis C virus subtype 1b.
Data set [16] can be described thus: Resistance ratio of EC90 for NS5A in HCV genotype 1b infected in HuH7 replicon cells to EC90 for NS5A in HCV genotype 1a infected in HuH7 replicon cells. The data set is classed as cell-based.
For data set [17], the target named is T1, Nonstructural protein 5A (Hepatitis C virus). Description: Inhibition of NS5A L31F mutant in HCV genotype 3a infected in HuH7 replicon cells assessed as decrease in viral replication after 3 days by RT-PCR method. The data set is classed as cell-based. The following applies: Hepatitis C virus subtype 3a.
Data set [18] shares this target. The data set is described as follows: Inhibition of NS5A A30K mutant in HCV genotype 3a infected in HuH7 replicon cells assessed as decrease in viral replication after 3 days by RT-PCR method. The data set is classed as cell-based. As to conditions: Hepatitis C virus subtype 3a.
Data set [19] shares this target. The data set is described as follows: Inhibition of NS5A L30H mutant in HCV genotype 4a infected in HuH7 replicon cells assessed as decrease in viral replication after 3 days by RT-PCR method. The data set is classed as cell-based. The following applies: Hepatitis C virus subtype 4a.
Data set [20] is described as follows: Resistance ratio of EC90 for NS5A L31M mutant in HCV genotype 2b infected in HuH7 replicon cells to EC90 for NS5A in HCV genotype 1a infected in HuH7 replicon cells. The data set is classed as cell-based.
Data set [21] in a line: Resistance ratio of EC90 for NS5A M31V mutant in HCV genotype 2b infected in HuH7 replicon cells to EC90 for NS5A in HCV genotype 1a infected in HuH7 replicon cells. The data set is classed as cell-based.
Data set [22] can be described thus: Resistance ratio of EC90 for NS5A L30H mutant in HCV genotype 4a infected in HuH7 replicon cells to EC90 for NS5A in HCV genotype 1a infected in HuH7 replicon cells. The data set is classed as cell-based.
Data set [23] can be described thus: Resistance ratio of EC90 for NS5A P32L mutant in HCV genotype 4a infected in HuH7 replicon cells to EC90 for NS5A in HCV genotype 1a infected in HuH7 replicon cells. The data set is classed as cell-based.
The test system of another data set is Huh-7. The data set is described as follows: Cytotoxicity against human HuH7 cells assessed as effect on GAPDH mRNA levels up to 25 uM. The data set is classed as cell-based. The procedure, abridged: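 Huh-7 cells were exposed to compound up to a top concentration of 25 µM. Cytotoxicity was monitored as the change in GAPDH mRNA levels.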

`COC(=O)N[C@H](C(=O)N1CCC[C@H]1c1ncc(-c2cc(F)c3c(c2)O[C@@H](c2ccc(C4CC4)s2)n2c-3cc3cc(-c4cnc([C@@H]5CCCN5C(=O)[C@@H](NC(=O)OC)[C@@H]5CCOC(C)(C)C5)[nH]4)ccc32)[nH]1)C(C)C` gave a half-life in data set [1] of 5.8 h. Moreover, the clearance in [2] came out at 7 mL/min/kg. The compound also had an area under the curve (AUC) in data set [3] of 0.95 to 1.65 µM·h. The results for the Cmax in [4] and in data set [7] were 660 nM and 1060 nM, respectively. The compound further displayed a bioavailability in [5] of 14.9%. In addition, the MRT in data set [6] was 12.4 h; in data set [8] it was 10.7 h. For the same compound, the EC90 in [9] worked out at 0.18 nM; in data set [14], 0.026 nM; in data set [15], 0.19 nM; in data set [17], 0.29 nM; in [18], 0.018 nM; in data set [19], 0.072 nM. For the same compound, the Ratio is less than 1 in data set [10]; less than 1 in [11]; less than 1 in [12]; less than 1 in [13]; 1 in data set [16]; 4 in data set [20]. For the same compound, the Ratio in data set [21] was determined as 5; in [22], 17; in data set [23], 1. The Activity entry with Huh-7 was “Non-Toxic”.
